Test results published in ChEMBL document CHEMBL5038579, “Structure-Guided Development of Potent Benzoylurea Inhibitors of BCL-XL and BCL-2” (J Med Chem, 2021).
The source made the active and inactive calls. The calls are words filed in the database; no cut-off is given here.

What was measured:
[1] = Inhibition of GST tagged human BCL-XL deltaC25 using biotin-DLRPEIRIAQELRIZIGDEFNETYTRR as substrate […] measured after 4 hrs by AlphaSCREEN assay
[2] = Inhibition of GST tagged human/mouse chimeric MCL-1 using biotin-DLRPEIRIAQELRIZIGDEFNETYTRR as substrate incubated for 40 mins followed by substrate addition measured after 4 hrs by AlphaSCREEN assay
MEF [3] = experiment: Cytotoxicity against MCL deficient mouse embryonic fibroblast cells assessed as reduction in cell viability in presence of 1 % fetal calf serum measured after 24 hrs by propidium iodide staining based flow cytometric analysis; assay type: functional
In short: (§1)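 MEFs (WT, MCL-1−/−, MCL-1−/−/BAX−/−/BAK−/−) seeded at 1 × 10⁴ cells/well in FMA medium with 1% FCS, 24 h before dosing. Four-point dilutions: 0.168−0.00005 μM for ABT-737, 25−3.13 μM for others; final DMSO 0.2%, duplicate wells, 24 h. Cells stained with PI, flow cytometry on 1000 events. PI-negative fraction normalized to DMSO vehicle; EC₅₀ by nonlinear regression, mean ± SEM of three experiments.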

MEF [4] = experiment: Cytotoxicity against MCL-1deficient MEF cells assessed as release of cytochrome c from mitochondria at 25 uM FACS analysis; assay type: functional
In short: (§2)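 MEFs at 1.5 × 10⁵ cells/well in FMA medium with 1% FCS, 3 h rest, then compounds for 18 h (final DMSO 0.25%) beside a vehicle control. Cells permeabilized with 0.025% digitonin on ice for 5 min, then fixed in 1% paraformaldehyde. Stained with anti-cytochrome c (1:100) and a PE secondary in saponin buffer. FL2 read on 10 000 events for % cells with low cytochrome c. Four experiments; multiple unpaired t test (Holm−Sidak, α = 0.01).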

MEF [5] = experiment: Cytotoxicity against wild type MEF cells assessed as release of cytochrome c from mitochondria FACS analysis; assay type: functional, cell-based; settings: Mus musculus; in short: as §2
MEF [6] = experiment: Cytotoxicity against MCL-1/BAX/BAK deficient MEF cells assessed as release of cytochrome c from mitochondria by FACS analysis; assay type: functional, cell-based; settings: Mus musculus; in short: as §2
[7] = Inhibition of GST tagged human BCL-XL deltaC25 by surface plasmon resonance assay
[8] = Inhibition of human BCL-2 deltaC22 by surface plasmon resonance assay
In short: (§3)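 Biacore solution competition. Protein (10 nM) preincubated 2 h with compound (12.5−0.0001 μM, 10-step half-log series) in HEPES running buffer pH 7.4 with EDTA and 0.005% Tween 20. Injected over a CM5 chip carrying wild-type or inert mBIM BH3 peptide. IC₅₀ by nonlinear curve fit. GST tag removed from BCL-XL and MCL-1 before use.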

[9] = Inhibition of human BCL-W deltaC23 C29S/A128E mutant by surface plasmon resonance assay; in short: as §3
[10] = Inhibition of GST tagged human/mouse chimeric MCL-1 by surface plasmon resonance assay
[11] = Inhibition of mouse A1 deltaC20 P10K/C113S mutant by surface plasmon resonance assay; in short: as §3
MEF [12] = experiment: Cytotoxicity against wild type mouse embryonic fibroblast cells assessed as reduction in cell viability in presence of 1 % fetal calf serum measured after 24 hrs propidium iodide staining based flow cytometric analysis; assay type: functional; in short: as §1
MEF [13] = experiment: Cytotoxicity against MCL-1/BAX/BAK deficient mouse embryonic fibroblast cells assessed as reduction in cell viability in presence of 1 % fetal calf serum measured after 24 hrs propidium iodide staining based flow cytometric analysis; assay type: functional; in short: as §1
MEF [14] = experiment: Cytotoxicity against mouse embryonic fibroblast cells assessed as reduction in cell viability in presence of 10 % fetal calf serum measured after 24 hrs propidium iodide staining based flow cytometric analysis; assay type: functional
COLO 205 = experiment: Cytotoxicity against BCL-XL dependent human COLO205 cells assessed as reduction in cell viability measured after 48 hrs by CellTitre-Glo assay; assay type: functional, cell-based
In short: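 COLO205 cells (WT or BAK−/−/BAX−/−), kept in RPMI-1640 with 10% FCS, seeded at 3 × 10³ cells/well in medium with 10 or 1% FCS. Dosed one day later with six-point serial dilutions (0.0003−10 μM 1:8 for BH3 mimetics; 0.1−25 μM 1:3 for benzoylureas). Viability normalized to matched DMSO vehicle; EC₅₀ by curve fit.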

MEF [15] = experiment: Cytotoxicity against MCL-1deficient MEF cells assessed as release of cytochrome c from mitochondria at 2.5 uM FACS analysis; assay type: functional, Mus musculus; in short: as §2

SMILES | IC50 [1] [µM] | IC50 [2] [µM] | IC50 [7] [µM] | IC50 [8] [µM] | IC50 [9] [µM] | IC50 [10] [µM] | IC50 [11] [µM] | further results
Cc1ccc(CN(C(=O)NCCSCc2ccccc2)C(=O)c2ccc(-c3ccccc3)cc2)cc1 | > 100 | > 100 |  |  |  |  |  | 
CCCN(C(=O)N[C@@H](CSCc1ccccc1)C(=O)O)C(=O)c1ccc(-c2ccccc2)cc1 | 31 | 28 |  |  |  |  |  | EC50 (MEF [3]): > 25 µM; Activity (MEF [4]; Mus musculus): inactive; Activity (MEF [5]): inactive; Activity (MEF [6]): inactive
Cc1ccc(CN(C(=O)N[C@@H](CS(=O)(=O)Cc2ccccc2)C(=O)O)C(=O)c2ccc3c(c2)CCN(Cc2ccccc2-c2ccc(Cl)cc2)C3)cc1 | 0.17 | 5.3 | 0.133 | 0.066 | > 12.5 | > 12.5 | > 12.5 | 
Cc1ccc(CN(C(=O)N[C@@H](CSCc2ccccc2)C(=O)O)C(=O)c2ccc3c(c2)CCN(Cc2ccccc2-c2ccc(Cl)cc2)C3)cc1 | 0.21 | 2 | 0.24 | 0.152 | 10 | > 12.5 | 4.6 | 
Cc1ccc(CN(C(=O)N[C@@H](CS(=O)(=O)CC23CC4CC(CC(C4)C2)C3)C(=O)O)C(=O)c2ccc3c(c2)CCN(Cc2ccccc2-c2ccc(Cl)cc2)C3)cc1 | 0.04 | 1.8 | 0.044 | 0.107 | > 12.5 | > 12.5 | 5.9 | 
Cc1ccc(CN(C(=O)N[C@@H](CS(=O)(=O)CC2CCCCC2)C(=O)O)C(=O)c2ccc3c(c2)CCN(Cc2ccccc2-c2ccc(Cl)cc2)C3)cc1 | 0.04 | 1.8 | 0.041 | 0.018 | 6.8 | > 12.5 | 4.6 | EC50 (MEF [3]): 19.2 µM; Activity (MEF [12]): inactive; Activity (MEF [13]): inactive; Activity (MEF [14]): inactive; Activity (COLO 205): inactive; Activity (MEF [4]): 30%; Activity (MEF [5]): inactive; Activity (MEF [6]): inactive
Cc1ccc(CN(C(=O)N[C@@H](CS(=O)(=O)CC2CCCCC2)C(=O)O)C(=O)c2ccc(-c3ccccc3)cc2)cc1 | 0.46 | 10 | 0.62 | > 12.5 | > 12.5 | > 12.5 | > 12.5 | 
CN(C)CC[C@H](CSc1ccccc1)Nc1ccc(S(=O)(=O)NC(=O)c2ccc(N3CCN(Cc4ccccc4-c4ccc(Cl)cc4)CC3)cc2)cc1[N+](=O)[O-] [ABT 737] | 0.004 | 40 | < 0.00025 | < 0.00025 | 0.012 | > 12.5 |  | EC50 (MEF [3]): 0.013 µM; Activity (MEF [12]): inactive; Activity (MEF [13]): inactive; Activity (MEF [15]): >90%
Cc1ccc(CN(C(=O)N[C@@H](CSCc2ccccc2)C(=O)O)C(=O)c2ccc(-c3cccc(-c4ccccc4-c4ccc(Cl)cc4)c3)cc2)cc1 | 0.24 | 1.5 |  |  |  |  |  | 
Cc1ccc(CN(C(=O)N[C@@H](CS(=O)(=O)CC23CC4CC(CC(C4)C2)C3)C(=O)O)C(=O)c2ccc(-c3ccccc3)cc2)cc1 | 0.19 | 6.1 | 0.42 | 9.4 | > 12.5 | > 12.5 | 6.8 | 

Now from value to compound, other results behind:

IC50 [1] [µM] | IC50 [2] [µM] | IC50 [7] [µM] | IC50 [8] [µM] | IC50 [9] [µM] | IC50 [10] [µM] | IC50 [11] [µM] | SMILES | further results
> 100 | > 100 |  |  |  |  |  | COC(=O)[C@H](CSCc1ccccc1)NC(=O)N(Cc1ccc(C)cc1)C(=O)c1ccc(-c2ccccc2)cc1 | 
13.1 | 44 |  |  |  |  |  | CSC[C@H](NC(=O)N(Cc1ccc(C)cc1)C(=O)c1ccc(-c2ccccc2)cc1)C(=O)O | 
1.09 | 8 |  |  |  |  |  | Cc1ccc(CN(C(=O)N[C@@H](CCCc2ccccc2)C(=O)O)C(=O)c2ccc(-c3ccccc3)cc2)cc1 | 
0.38 | 11.8 |  |  |  |  |  | Cc1ccc(CN(C(=O)N[C@@H](COCc2ccccc2)C(=O)O)C(=O)c2ccc(-c3ccccc3)cc2)cc1 | 
0.59 | 11.6 | 1.8 | > 12.5 | > 12.5 | > 12.5 | > 12.5 | Cc1ccc(CN(C(=O)N[C@@H](CS(=O)(=O)Cc2ccccc2)C(=O)O)C(=O)c2ccc(-c3ccccc3)cc2)cc1 | 
0.51 | 7.7 |  |  |  |  |  | Cc1ccc(CN(C(=O)N[C@@H](CSCc2ccccc2)C(=O)O)C(=O)c2ccc(-c3ccccc3)cc2)cc1 | 
